Columns and labels:
[1] = target: T1, Poly [ADP-ribose] polymerase 1 (Homo sapiens, UniProt P09874); assay: Inhibition of GST-tagged recombinant human PARP-1 expressed in Escherichia coli after 30 mins by fluorescence-based assay
Mus musculus [2] = assay: Toxicity in SCID beige mouse xenografted with human MX1 cells assessed as lethality at 200 mg/kg, ip administered qd for 5 days per week up to 3 weeks; assay type: organism-based; parameters: dose 200 mg/kg, route intraperitoneal; conditions: in vivo
In short: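 Athymic SCID beige mice carrying MX1 breast carcinoma xenografts (BRCA1 deletion, BRCA2 mutation), 8 per group. Treatment began 7 days after tumour cell injection: ip at 200 mg/kg in 10 mL/kg, once daily 5 days/week for 3 weeks, with a vehicle-treated control group. Lethality was scored as deaths per group. Body-weight loss % was recorded alongside, and tumour volume was measured at day +38.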

Mus musculus [3] = assay: Toxicity in SCID beige mouse xenografted with human MX1 cells assessed as body weight loss at 200 mg/kg, ip administered qd for 5 days per week up to 3 weeks relative to control; assay type: organism-based; parameters: dose 200 mg/kg, route intraperitoneal; conditions: in vivo
In short: (§1)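 MX1 breast carcinoma cells were xenografted into athymic SCID beige mice, with dosing starting 7 days after tumor injection. Compound was given intraperitoneally at 200 mg/10 mL/kg, schedule qdx5/wx3w, versus a vehicle group; 8 mice per group. Tumor volume and body weight loss were read at day +38. Tumor volume was compared with the vehicle group by Mann-Whitney test.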

[4] = Activity at P-gp (unknown origin); assay type: ADME; conditions: human
[5] = target: T1, Poly [ADP-ribose] polymerase 1; assay: Inhibition of PARP-1-mediated PARylation in H2O2-induced human HeLa cells preincubated for 3 hrs followed by H2O2 addition measured after 5 mins by Draq5 staining-based fluorescence assay; assay type: cell-based
In short: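 HeLa cell PARylation assay; EC50 values are the mean of two experiments.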

[6] = Metabolic stability in human plasma assessed as compound recovery after 2 hrs; assay type: ADME, cell-free; conditions: read-out: Drug recovery
[7] = Ratio of drug level in blood to plasma (unknown origin) after 60 mins; assay type: ADME; conditions: blood and plasma
MX1 = assay: Antitumor activity against human MX1 cells xenografted in SCID beige mouse assessed as tumor volume inhibition at 200 mg/kg, ip administered qd for 5 days per week up to 3 weeks relative to control; assay type: functional; parameters: scale not given: the % may be the effect or the level left; conditions: route intraperitoneal; in short: as §1
[8] = Efflux ratio of permeability in human Caco2 cells; assay type: ADME, cell-based; conditions: Caco-2
In short: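 Bidirectional Caco-2 cell monolayer permeability assay; the efflux ratio was derived from the two transport directions.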

[9] = Half life in human hepatocytes; assay type: ADME, cell-based, Hepatocyte
[10] = Growth inhibition of human MDA-MB-436 cells after 7 days by SRB assay; conditions: MDA-MB-436, 7 days

T1 sequence (P09874 whole entry): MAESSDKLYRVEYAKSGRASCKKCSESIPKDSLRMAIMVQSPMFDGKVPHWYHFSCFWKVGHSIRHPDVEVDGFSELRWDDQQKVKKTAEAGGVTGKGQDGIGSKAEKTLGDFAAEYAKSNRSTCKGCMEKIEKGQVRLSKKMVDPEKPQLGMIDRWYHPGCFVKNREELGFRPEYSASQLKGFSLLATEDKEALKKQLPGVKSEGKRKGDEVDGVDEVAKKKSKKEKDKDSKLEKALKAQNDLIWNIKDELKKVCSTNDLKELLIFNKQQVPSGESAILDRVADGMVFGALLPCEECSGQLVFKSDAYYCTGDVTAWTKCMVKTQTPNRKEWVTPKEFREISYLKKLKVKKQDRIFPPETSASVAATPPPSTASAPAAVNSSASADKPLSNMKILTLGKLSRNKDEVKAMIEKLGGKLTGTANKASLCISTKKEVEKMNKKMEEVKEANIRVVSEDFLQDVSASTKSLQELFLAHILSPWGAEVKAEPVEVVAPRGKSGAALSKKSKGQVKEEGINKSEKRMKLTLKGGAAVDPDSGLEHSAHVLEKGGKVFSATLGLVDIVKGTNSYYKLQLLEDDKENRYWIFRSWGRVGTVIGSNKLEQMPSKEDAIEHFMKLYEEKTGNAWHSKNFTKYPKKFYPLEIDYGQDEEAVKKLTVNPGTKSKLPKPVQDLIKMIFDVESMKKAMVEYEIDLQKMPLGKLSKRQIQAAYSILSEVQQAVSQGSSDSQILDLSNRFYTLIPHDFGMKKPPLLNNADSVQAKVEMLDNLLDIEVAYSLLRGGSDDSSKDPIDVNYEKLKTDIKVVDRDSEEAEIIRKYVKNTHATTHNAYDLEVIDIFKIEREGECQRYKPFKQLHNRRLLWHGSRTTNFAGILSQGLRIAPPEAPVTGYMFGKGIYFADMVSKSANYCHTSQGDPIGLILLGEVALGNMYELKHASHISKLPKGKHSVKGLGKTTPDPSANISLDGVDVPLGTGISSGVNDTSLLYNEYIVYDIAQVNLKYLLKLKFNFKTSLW

Row | IC50 [1] [nM] | SMILES | other results
1 | 350 | Cc1ccc(NC(=O)CCn2c(=O)[nH]c(=O)c3ccccc32)c(O)c1 | 
2 | 410 | NS(=O)(=O)Nc1ccc(NC(=O)CCn2c(=O)[nH]c(=O)c3ccccc32)cc1 | 
3 | 1960 | O=C(Cc1n[nH]c(=O)c2ccccc12)NCC(c1ccccc1Cl)N1CCCC1 (stereo not drawn) | 
4 | 130 | O=C(CCc1nc2ccccc2c(=O)[nH]1)N1CCN(C(=O)C2CCCO2)CC1 (stereo not drawn) | 
5 | 1060 | NC(=O)c1ccccc1OCC(=O)N1CC(=O)Nc2cc(C(F)(F)F)ccc21 | 
6 | 280 | CC(=O)c1ccc(N2CCN(C(=O)COc3ccccc3C(N)=O)CC2)c(F)c1 | 
7 | 760 | CC(=O)Nc1ccc(NC(=O)CCn2c(=O)[nH]c(=O)c3ccccc32)cc1 | 
8 | 1030 | Cc1ccc2c(c1)CCCN2C(=O)CCc1nc2ccccc2c(=O)[nH]1 | 
9 | 87.4 | CN(C)CC(C)(C)CN/C=C1/C(=O)NC(=O)c2ccccc21 | 
10 | 4700 | NC(=O)c1ccc(NC(=O)CCCc2nc3ccccc3c(=O)[nH]2)cc1 | 
11 | 2540 | O=C1NC(=O)c2ccccc2/C1=C\c1ccc(F)cc1 | 
12 | 270 | NC(=O)C1CCN(C(=O)CCc2nc(O)c3ccccc3n2)CC1 | 
13 | 1520 | O=C(CCn1c(=O)[nH]c(=O)c2ccccc21)Nc1ccccc1F | 
14 | 540 | O=C1CN(C(=O)CSc2nc3ccccc3c(=O)[nH]2)c2ccccc2N1 | 
15 | 280 | O=C(Cc1n[nH]c(=O)c2ccccc12)NCCc1ccc2c(c1)OCCO2 | 
16 | 260 | O=C(c1n[nH]c(=O)c2ccccc12)N1CCN(/C=C/c2ccccc2)CC1 | 
17 |  | Cn1nnc2c(C(N)=O)ncn2c1=O [TEMOZOLOMIDE] | IC50 [10]: 120000 nM
18 | 190 | O=C1CN(C(=O)CCc2nc3ccccc3c(=O)[nH]2)CCN1 | 
19 | 1860 | CC(NC(=O)Cc1n[nH]c(=O)c2ccccc12)c1ccc2c(c1)CCCC2 (stereo not drawn) | 
20 | 130 | Cc1c(C(=O)N2CCN(C(=O)CCc3nc4ccccc4c(=O)[nH]3)CC2)oc2ccccc12 | 

Row | IC50 [1] [nM] | SMILES | other results
21 | 110 | O=C(CCc1nc2ccccc2c(=O)[nH]1)N1CCN(C(=O)C2CCCC2)CC1 | 
22 | 820 | CC(NC(=O)COc1ccccc1C(N)=O)c1ccccc1 (stereo not drawn) | 
23 | 31.9 | O=C(CCc1nc2ccccc2c(=O)[nH]1)N1CCN(C(=O)C2CCCNC2)CC1 (stereo not drawn) | 
24 | 220 | C=CCN1CCCC(C(=O)N2CCN(C(=O)CCc3nc4ccccc4c(=O)[nH]3)CC2)C1 (stereo not drawn) | 
25 | 28.5 | O=C(CCc1nc2ccccc2c(=O)[nH]1)N1CCN(C(=O)c2ccco2)CC1 | 
26 | 1210 | O=C1NC(=O)c2ccccc2/C1=C\Nc1ccccc1N1CCCCC1 | 
27 | 300 | C=CCOC(=O)N1CCCC(C(=O)N2CCN(C(=O)CCc3nc4ccccc4c(=O)[nH]3)CC2)C1 (stereo not drawn) | 
28 | 600 | CCN(CC(=O)Cc1c(F)cccc1F)C(=O)Cc1n[nH]c(=O)c2ccccc12 | 
29 | 56.1 | O=C(CCc1nc2ccccc2c(=O)[nH]1)N1CCN(C(=O)c2ccc(F)cc2)CC1 | Activity [4]: Not Active; EC50 [5]: 467 nM; remaining at 2 h [6]: 57%; blood plasma ratio at 1 h [7]: 0.4; efflux ratio [8]: 6; half-life [9]: 10.3 h; IC50 [10]: 19500 nM
30 | 820 | NC(=O)c1ccc(COc2ccccc2C(N)=O)cc1 | 
31 | 130 | NC(=O)c1ccc(NC(=O)CCn2c(=O)[nH]c(=O)c3ccccc32)cc1 | 
32 | 49.8 | O=C(Cc1n[nH]c(=O)c2ccccc12)NCc1ccc(N2CCOCC2)nc1 | 
33 | 87.6 | CC(=O)c1ccc(NC(=O)CCn2c(=O)[nH]c(=O)c3ccccc32)cc1 | 
34 | 29.5 | O=C(CCc1nc2ccccc2c(=O)[nH]1)N1CCN(C(=O)c2ccc[nH]2)CC1 | EC50 [5]: 865 nM; IC50 [10]: 18100 nM
35 | 1280 | Cc1ccc(NS(=O)(=O)c2ccc(NC(=O)Cn3c(=O)[nH]c(=O)c4ccccc43)cc2C)c(C)c1 | 
36 | 42.9 | NC(=O)c1ccccc1OCC(=O)N1CCc2ccccc2C1 | 
37 | 67.1 | O=C(CCc1nc2ccccc2c(=O)[nH]1)N1CCN(C(=O)C2CC2)CC1 | EC50 [5]: 707 nM; IC50 [10]: 51100 nM
38 | 600 | O=C(Cc1n[nH]c(=O)c2ccccc12)NCc1ccc(S(=O)(=O)N2CCOCC2)cc1 | 
39 | 1660 | Cc1oc(C(N)=O)cc1COc1ccccc1C(N)=O | 
40 | 690 | CC(C)NS(=O)(=O)c1ccc(NC(=O)Cc2n[nH]c(=O)c3ccccc23)cc1 | 

Row | SMILES | IC50 [1] [nM] | other results
41 | O=C(CCc1nc2ccccc2c(=O)[nH]1)N1CCN(C(=O)c2cccs2)CC1 | 9.8 | Activity (Mus musculus [2]): Non-toxic; Activity (Mus musculus [3]): 10%; Activity [4]: Not Active; EC50 [5]: 256 nM; remaining at 2 h [6]: 50%; blood plasma ratio at 1 h [7]: 0.4; Activity (MX1): 47%; efflux ratio [8]: 5.8; half-life [9]: 9.73 h; IC50 [10]: 17300 nM
42 | O=C(CN1CCN(C(=O)Cc2n[nH]c(=O)c3ccccc23)CC1)Nc1cccc(F)c1 | 1100 | 

Reference: ChEMBL document CHEMBL3102760, “Novel PARP-1 inhibitors based on a 2-propanoyl-3H-quinazolin-4-one scaffold” (Bioorg Med Chem Lett, 2014)
